# Entries after “also recorded” stand apart in the source; their conditions may differ. Like-named read-outs stand apart in the source and are kept apart here.
# Experiments:
# GluN1/GluN3 receptors [1] = settings: ref Kvist et al., 2013a; cited from earlier work
# [2] = target: human GluN1^FA,TL/GluN3A receptors (Homo sapiens, UniProt Q8TCU5); assay type: cell-based
# glycine receptors (α1) = target: T1, glycine receptors (α1) (Rattus norvegicus, UniProt P07727); assay: Selectivity test in Xenopus oocytes: glycine receptors; assay type: cell-based; settings: 20 μM; 100 μM glycine
# T1 sequence (P07727 29-457): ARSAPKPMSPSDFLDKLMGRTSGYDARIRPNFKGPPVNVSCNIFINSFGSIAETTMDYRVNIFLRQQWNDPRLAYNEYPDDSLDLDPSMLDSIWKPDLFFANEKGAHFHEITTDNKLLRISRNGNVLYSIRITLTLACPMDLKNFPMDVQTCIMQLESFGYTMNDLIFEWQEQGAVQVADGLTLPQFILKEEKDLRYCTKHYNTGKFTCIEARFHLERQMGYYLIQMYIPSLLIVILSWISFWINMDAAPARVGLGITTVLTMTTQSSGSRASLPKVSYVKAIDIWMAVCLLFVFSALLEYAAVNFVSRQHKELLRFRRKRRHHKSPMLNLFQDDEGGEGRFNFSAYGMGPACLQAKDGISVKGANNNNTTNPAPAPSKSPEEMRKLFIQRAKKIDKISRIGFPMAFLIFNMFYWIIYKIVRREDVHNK
# [3] = target: T2, P2X receptors (human P2X2) (Homo sapiens, UniProt Q9UBL9); assay: Selectivity test in Xenopus oocytes: purinergic receptors; assay type: cell-based; settings: 20 μM; 9 μM ATP
# T2 sequence (Q9UBL9 1-471): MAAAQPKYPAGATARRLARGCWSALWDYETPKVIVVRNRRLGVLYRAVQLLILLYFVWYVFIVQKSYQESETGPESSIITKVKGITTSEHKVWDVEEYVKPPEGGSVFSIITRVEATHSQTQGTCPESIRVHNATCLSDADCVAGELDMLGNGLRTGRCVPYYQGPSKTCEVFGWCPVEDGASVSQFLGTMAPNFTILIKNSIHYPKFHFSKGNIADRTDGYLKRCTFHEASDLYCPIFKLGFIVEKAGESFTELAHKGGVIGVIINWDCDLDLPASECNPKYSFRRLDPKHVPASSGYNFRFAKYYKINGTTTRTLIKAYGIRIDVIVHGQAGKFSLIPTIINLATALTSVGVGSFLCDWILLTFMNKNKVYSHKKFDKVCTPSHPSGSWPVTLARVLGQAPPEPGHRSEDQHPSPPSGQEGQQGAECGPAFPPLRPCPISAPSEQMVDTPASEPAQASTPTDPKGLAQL
# [4] = target: alpha7 nicotinic receptors (Rattus norvegicus, UniProt Q05941); assay: Selectivity test in Xenopus oocytes: alpha7 nicotinic receptors; assay type: cell-based; settings: 20 μM; 300 μM acetylcholine
# GluN1/GluN3A channels = GluN1/GluN3A channels (Mus musculus, UniProt A2AIR5); assay: Nonstationary variance analysis of neuronal glycine-evoked current responses; assay type: cell-based; settings: 30 μM; VHOLD −60 mV; n = 5
# Method in brief: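 Acute mouse hippocampal slices (P8–15), CA1 pyramidal cells, whole-cell at −60 mV, 32°C ACSF with gabazine, NBQX, DL-APV, strychnine and 1 μM CGP-78608. […] Compound at 30 μM or 0.15% DMSO bath-applied. Ten deactivation phases per condition at steady state, split into 50 segments, high-passed at 1 Hz. Variance–current fit gave unitary current; chord conductance assumed 0 mV reversal.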
# [5] = target: rat GluN1/GluN3B receptors (rat GluN1–4a/GluN3B) (Rattus norvegicus, UniProt Q8VHN2); assay type: cell-based
# Method in brief: (§1)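 Xenopus oocyte two-electrode voltage clamp at −40 mV, 23°C. Human GluN1/GluN3A or rat GluN1–4a/GluN3B, with GluN1:GluN3 cRNA at 1:3. […] Concentration–response data normalized to responses without test compound, fitted by Hill equation for IC50, slope and residual minimum. Percent inhibition was 100×(1−Idrug/Icontrol) at fitted maximum. IC50 taken from mean log(IC50); 8–9 oocytes.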
# [6] = system: GABA receptors (GABAA α1β2γ2S, GABAC ρ1); assay: Selectivity test in Xenopus oocytes: GABA receptors; assay type: cell-based, rat; settings: 20 μM; 100 μM GABA
# [7] = target: rat GluN1–4a^FA,TL/GluN3B receptors (Rattus norvegicus, UniProt P35439+Q8VHN2, F484A/T518L); assay type: cell-based
# [8] = system: GluK1–2 and GluK2/GluK5 kainate receptors; assay: Selectivity test in Xenopus oocytes: kainate receptors; assay type: cell-based, human; settings: 20 μM; 100 μM glutamate (GluK2/K5: 100 μM AMPA)
# [9] = target: muscle nicotinic receptors (α1β1δγ) (Rattus norvegicus, UniProt P18916+P25108+P25109+P25110); assay: Selectivity test in Xenopus oocytes: muscle nicotinic receptors; assay type: cell-based; settings: 20 μM; 1 μM acetylcholine
# Method in brief: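 Two-electrode voltage clamp on Xenopus oocytes 2–5 days after cRNA injection; muscle nAChR subunits were injected 1:1:1:1. Recorded at 23°C and −40 mV in HEPES/BaCl2 saline, pH 7.4. Test compound at 20 μM was co-applied with agonist. Response was given as percent of control, taking control as the mean of responses before and after compound exposure.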
# α2β4 nicotinic receptors = α2β4 nicotinic receptors (Rattus norvegicus, UniProt P09483+P12390); assay: Selectivity test in Xenopus oocytes: α2β4 nicotinic receptors; assay type: cell-based; settings: 20 μM; 10 μM acetylcholine
# GluA1–4 AMPA receptors = assay: Selectivity test in Xenopus oocytes: AMPA receptors; assay type: cell-based, rat, human; settings: 20 μM; 100 μM glutamate
# [10] = target: native GluN1/GluN3A receptors (Mus musculus, UniProt A2AIR5); assay type: cell-based; settings: 30 μM; 1 μM CGP-78608; 10 mM glycine puffs; mouse P8–15 slices
# [11] = target: human GluN1/GluN3A receptors (Homo sapiens, UniProt Q8TCU5); assay type: cell-based
# Method in brief: as §1
# [12] = system: GluN1/GluN2 NMDA receptors (GluN1 co-expressed with GluN2A-D); assay: Selectivity test in Xenopus oocytes: GluN1/GluN2 NMDA receptors; assay type: cell-based
# [13] = system: GluN1/GluN2 NMDA receptors; assay type: cell-based; settings: 30 μM; 0.5 mM NMDA puffs; mouse P8–15 slices
# GluN1/GluN3 receptors [14] = settings: ref Grand et al., 2018; cited from earlier work
# GluN3A = settings: read-out: EC50 of glycine at GluN3A; ref Grand et al., 2018; Kvist et al., 2013a; cited from earlier work
# GluN1 = settings: read-out: EC50 of glycine at GluN1; ref Grand et al., 2018; Kvist et al., 2013a; cited from earlier work
# [15] = 500 nM CGP-78608 plus 100 μM glycine
# Sequence of human GluN1^FA,TL/GluN3A receptors (Q8TCU5 24-1115, other chains not shown): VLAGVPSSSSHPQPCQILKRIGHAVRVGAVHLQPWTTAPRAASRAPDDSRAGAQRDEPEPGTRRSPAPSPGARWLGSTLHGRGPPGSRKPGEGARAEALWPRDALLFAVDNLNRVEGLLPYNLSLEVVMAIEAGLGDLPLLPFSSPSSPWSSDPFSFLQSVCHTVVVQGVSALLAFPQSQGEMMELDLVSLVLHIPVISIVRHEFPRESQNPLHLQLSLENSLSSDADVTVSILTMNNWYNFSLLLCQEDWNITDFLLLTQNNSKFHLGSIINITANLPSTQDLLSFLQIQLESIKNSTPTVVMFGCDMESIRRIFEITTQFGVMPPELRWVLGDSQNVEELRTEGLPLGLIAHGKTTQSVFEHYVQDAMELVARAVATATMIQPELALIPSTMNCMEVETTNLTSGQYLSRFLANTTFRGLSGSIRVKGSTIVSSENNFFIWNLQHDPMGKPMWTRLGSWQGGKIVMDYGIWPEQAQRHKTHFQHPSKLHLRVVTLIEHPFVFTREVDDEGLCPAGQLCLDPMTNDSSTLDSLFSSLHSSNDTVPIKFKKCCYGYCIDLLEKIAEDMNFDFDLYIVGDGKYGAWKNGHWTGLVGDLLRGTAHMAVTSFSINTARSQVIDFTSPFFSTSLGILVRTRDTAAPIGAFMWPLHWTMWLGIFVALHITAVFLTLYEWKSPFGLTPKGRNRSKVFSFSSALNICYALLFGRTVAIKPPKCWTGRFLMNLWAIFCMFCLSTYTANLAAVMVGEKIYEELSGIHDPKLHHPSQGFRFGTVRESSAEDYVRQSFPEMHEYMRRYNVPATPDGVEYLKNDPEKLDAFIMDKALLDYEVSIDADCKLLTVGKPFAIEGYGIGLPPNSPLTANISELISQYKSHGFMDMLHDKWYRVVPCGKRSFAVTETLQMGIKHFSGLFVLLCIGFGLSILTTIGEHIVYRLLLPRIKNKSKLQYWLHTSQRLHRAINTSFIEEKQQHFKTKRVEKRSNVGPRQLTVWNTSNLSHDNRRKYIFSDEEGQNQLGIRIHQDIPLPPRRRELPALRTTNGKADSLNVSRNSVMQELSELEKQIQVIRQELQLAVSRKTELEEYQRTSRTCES
# Sequence of human GluN1/GluN3A receptors (Q8TCU5 24-1115, other chains not shown): as above
# Sequence of rat GluN1/GluN3B receptors (rat GluN1–4a/GluN3B) (Q8VHN2 25-1002, other chains not shown): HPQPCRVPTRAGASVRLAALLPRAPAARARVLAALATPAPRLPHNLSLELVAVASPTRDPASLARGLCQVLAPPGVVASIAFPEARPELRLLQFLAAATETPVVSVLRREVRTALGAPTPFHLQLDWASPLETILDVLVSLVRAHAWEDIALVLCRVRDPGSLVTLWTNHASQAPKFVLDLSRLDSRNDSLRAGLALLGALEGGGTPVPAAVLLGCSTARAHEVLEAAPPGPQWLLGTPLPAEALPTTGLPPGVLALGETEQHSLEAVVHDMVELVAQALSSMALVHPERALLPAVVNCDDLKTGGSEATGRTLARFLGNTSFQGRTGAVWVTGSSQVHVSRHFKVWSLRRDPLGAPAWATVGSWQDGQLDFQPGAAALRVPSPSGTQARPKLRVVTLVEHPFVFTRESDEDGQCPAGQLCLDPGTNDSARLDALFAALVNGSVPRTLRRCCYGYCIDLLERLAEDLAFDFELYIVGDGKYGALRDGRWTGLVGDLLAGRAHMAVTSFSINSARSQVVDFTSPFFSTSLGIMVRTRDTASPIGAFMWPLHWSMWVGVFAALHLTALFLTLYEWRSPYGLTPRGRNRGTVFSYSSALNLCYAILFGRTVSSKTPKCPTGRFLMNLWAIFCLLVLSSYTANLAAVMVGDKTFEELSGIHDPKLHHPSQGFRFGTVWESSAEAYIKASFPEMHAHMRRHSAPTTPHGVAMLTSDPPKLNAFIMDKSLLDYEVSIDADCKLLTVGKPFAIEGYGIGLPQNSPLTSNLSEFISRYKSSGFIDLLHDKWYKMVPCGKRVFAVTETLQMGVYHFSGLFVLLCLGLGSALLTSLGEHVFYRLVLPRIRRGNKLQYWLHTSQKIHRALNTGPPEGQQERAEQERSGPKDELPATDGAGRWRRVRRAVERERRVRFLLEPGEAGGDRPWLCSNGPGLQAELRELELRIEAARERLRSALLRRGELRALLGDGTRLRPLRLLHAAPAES
# Sequence of native GluN1/GluN3A receptors (A2AIR5 27-1135, other chains not shown): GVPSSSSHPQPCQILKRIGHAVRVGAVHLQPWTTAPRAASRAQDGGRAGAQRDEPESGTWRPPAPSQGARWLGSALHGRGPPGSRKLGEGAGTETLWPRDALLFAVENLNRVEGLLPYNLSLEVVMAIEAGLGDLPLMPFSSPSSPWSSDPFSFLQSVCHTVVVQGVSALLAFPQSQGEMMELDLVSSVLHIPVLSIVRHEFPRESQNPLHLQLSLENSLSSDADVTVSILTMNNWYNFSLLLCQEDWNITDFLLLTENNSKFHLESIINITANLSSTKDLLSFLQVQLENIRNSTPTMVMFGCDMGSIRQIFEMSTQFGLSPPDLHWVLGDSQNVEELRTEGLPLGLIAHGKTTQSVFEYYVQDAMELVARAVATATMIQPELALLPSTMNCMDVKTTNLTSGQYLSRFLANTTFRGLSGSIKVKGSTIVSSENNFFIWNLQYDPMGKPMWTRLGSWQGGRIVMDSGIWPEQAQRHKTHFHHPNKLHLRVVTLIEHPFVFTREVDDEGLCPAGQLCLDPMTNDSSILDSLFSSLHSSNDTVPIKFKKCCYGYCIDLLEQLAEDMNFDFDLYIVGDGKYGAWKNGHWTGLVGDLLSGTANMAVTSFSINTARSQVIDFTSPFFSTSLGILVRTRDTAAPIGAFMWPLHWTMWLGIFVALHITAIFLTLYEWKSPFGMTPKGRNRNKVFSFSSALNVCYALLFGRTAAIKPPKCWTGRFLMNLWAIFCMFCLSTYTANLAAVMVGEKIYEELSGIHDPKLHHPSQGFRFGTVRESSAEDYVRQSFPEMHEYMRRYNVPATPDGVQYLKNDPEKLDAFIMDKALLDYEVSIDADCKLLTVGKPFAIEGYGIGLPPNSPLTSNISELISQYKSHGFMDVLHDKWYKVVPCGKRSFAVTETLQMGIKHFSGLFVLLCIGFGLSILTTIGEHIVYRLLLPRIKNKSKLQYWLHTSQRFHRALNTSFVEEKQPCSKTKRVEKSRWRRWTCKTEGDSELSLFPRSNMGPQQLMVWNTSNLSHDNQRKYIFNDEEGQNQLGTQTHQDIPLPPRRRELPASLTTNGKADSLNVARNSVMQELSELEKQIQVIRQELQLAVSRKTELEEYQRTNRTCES
# Sequence of rat GluN1–4a^FA,TL/GluN3B receptors (Q8VHN2 25-1002, other chains not shown): as the sequence (Q8VHN2 25-1002, other chains not shown) above
# Sequence of GluN1/GluN3A channels (A2AIR5 27-1135, other chains not shown): as the sequence (A2AIR5 27-1135, other chains not shown) above
# Sequence of alpha7 nicotinic receptors (Q05941 23-502): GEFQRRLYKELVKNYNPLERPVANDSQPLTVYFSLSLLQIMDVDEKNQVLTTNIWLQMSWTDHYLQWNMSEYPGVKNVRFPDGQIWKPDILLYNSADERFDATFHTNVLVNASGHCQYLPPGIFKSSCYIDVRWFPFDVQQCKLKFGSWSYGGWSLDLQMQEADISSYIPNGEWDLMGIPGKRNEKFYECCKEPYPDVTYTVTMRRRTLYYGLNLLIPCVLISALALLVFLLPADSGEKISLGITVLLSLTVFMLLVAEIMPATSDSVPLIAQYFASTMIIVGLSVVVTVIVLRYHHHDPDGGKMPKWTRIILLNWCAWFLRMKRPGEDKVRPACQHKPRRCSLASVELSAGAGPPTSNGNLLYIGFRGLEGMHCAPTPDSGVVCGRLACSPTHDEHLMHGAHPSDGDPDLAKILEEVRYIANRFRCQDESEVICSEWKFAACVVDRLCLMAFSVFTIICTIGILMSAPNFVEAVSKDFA
# Sequence of α2β4 nicotinic receptors (P09483 31-630): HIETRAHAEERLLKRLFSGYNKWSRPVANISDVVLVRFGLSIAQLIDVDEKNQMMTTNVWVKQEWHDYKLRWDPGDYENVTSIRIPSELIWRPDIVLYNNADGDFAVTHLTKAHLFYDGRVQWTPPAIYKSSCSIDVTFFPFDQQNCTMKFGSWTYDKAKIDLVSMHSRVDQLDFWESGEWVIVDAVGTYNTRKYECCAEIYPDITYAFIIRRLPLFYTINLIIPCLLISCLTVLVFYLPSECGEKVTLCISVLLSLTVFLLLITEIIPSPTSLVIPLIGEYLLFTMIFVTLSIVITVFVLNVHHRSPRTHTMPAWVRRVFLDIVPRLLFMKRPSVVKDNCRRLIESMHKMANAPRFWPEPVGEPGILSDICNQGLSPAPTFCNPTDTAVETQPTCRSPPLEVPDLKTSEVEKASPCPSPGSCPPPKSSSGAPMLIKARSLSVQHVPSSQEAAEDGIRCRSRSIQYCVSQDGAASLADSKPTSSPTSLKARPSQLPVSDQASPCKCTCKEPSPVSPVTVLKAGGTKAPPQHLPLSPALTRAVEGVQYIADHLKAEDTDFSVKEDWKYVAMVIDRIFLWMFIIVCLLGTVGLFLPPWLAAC
# Sequence of α2β4 nicotinic receptors (P12390 25-500): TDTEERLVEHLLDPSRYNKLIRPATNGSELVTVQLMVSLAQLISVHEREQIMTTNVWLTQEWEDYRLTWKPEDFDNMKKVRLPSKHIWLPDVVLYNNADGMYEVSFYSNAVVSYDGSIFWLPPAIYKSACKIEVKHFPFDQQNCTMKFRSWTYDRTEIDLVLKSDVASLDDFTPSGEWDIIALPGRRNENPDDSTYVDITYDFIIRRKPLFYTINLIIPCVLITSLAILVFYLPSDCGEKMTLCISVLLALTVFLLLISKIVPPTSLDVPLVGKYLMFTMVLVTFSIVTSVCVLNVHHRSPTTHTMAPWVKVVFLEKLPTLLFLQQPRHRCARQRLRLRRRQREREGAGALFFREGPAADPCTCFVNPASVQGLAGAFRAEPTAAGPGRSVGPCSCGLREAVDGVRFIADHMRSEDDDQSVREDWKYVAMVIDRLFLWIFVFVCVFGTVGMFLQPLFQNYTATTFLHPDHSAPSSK
structure (smiles),measurement,setting,value
O=C(O)c1cc(C(=O)c2ccc(Cl)cc2Cl)c[nH]1 [TK30],preference for GluN1/GluN3 over GluN1/GluN2 receptors,GluN1/GluN3 receptors [1],5- to 10 fold
"COc1ccc(OCC(c2ccc(OC)cc2)N2Cc3ccccc3C2=O)cc1 (stereo not shown) [EU1180–438, 2-(2-(4-methoxyphenoxy)-1-(4-methoxyphenyl)ethyl)isoindolin-1-one]","response in the presence of compound, % of control","[2]; 10 μM EU1180–438, 1 mM glycine",29 ± 4.2 % of control
same,dependence of inhibition on glycine concentration,"[2]; 10 μM EU1180–438, 1 mM vs 3 mM glycine",not altered by increasing glycine concentration
same,"response in the presence of compound, % of control","[2]; 10 μM EU1180–438, 3 mM glycine",29 ± 4.2 % of control
same,IC50,"[2]; IC50, pH 6.8",4.2 µM
same,IC50,"[2]; IC50, pH 7.4, 1 mM glycine, holding potential −40 mV, mean of individual fits",3.5 µM
same,% Inhibition (fitted maximum at saturating test compound),[2]; pH 6.8,72%
same,% Inhibition (fitted maximum at saturating test compound),"[2]; pH 7.4, 1 mM glycine, −40 mV",82%
same,"Slope (Hill slope, Fig. 1C)",[2]; responses activated by 1000 μM glycine,1.3
same,activity at glycine receptors,glycine receptors (α1),virtually no activity
same,activity at P2X receptors,[3],inactive
same,activity at alpha7 nicotinic receptors,[4],virtually no activity
same,average chord conductance of GluN1/GluN3A channels in the presence of compound,GluN1/GluN3A channels,6.3 ± 0.90 pS
same,"Slope (Hill slope, Fig. 1D)",[5]; [15],1.5
same,"minimum (residual current at saturating concentration, Fig. 1D)",[5]; [15],7%
same,% Inhibition (fitted maximum at saturating test compound),"[5]; pH 7.4, 0.5 μM CGP-78608",93%
same,activity at GABA receptors,[6],virtually no activity
same,IC50,[7],5.2 µM
same,% inhibition at saturating concentrations determined from the fitted curve,[7]; data not shown,82%
same,activity at kainate receptors,[8],virtually no activity
same,activity at muscle nicotinic receptors,[9],modestly inhibited
same,activity at α2β4 nicotinic receptors,α2β4 nicotinic receptors,modestly inhibited
same,activity at AMPA receptors,GluA1–4 AMPA receptors,virtually no activity
same,effect on glycine-activated responses of native GluN1/GluN3A receptors,[10],inhibited significantly; also recorded: strong inhibition
same,"Slope (Hill slope, Fig. 1D)",[11]; [15],1.5
same,"minimum (residual current at saturating concentration, Fig. 1D)",[11]; [15],15%
same,% Inhibition (fitted maximum at saturating test compound),"[11]; pH 7.4, 0.5 μM CGP-78608",85%
same,activity at GluN1/GluN2 NMDA receptors,"[12]; 20 μM, 100 μM glutamate/100 μM glycine",virtually no activity
same,activity at recombinant GluN1/GluN2 NMDA receptors (library screen),[12]; screen,no detectable activity
same,effect on NMDA-activated responses mediated by GluN1/GluN2 NMDA receptors,[13],does not affect current responses; also recorded: not modulated
"C[C@@H](NCc1cc(Br)cc2[nH]c(=O)c(=O)[nH]c12)P(=O)(O)O.Cl [CGP-78608, [(1 S)-1-[[(7-bromo-1,2,3,4-tetrahydro-2,3-dioxo-5-quinoxalinyl)methyl]amino]ethyl]phosph onic acid hydrochloride]",effect on activation of GluN1/GluN3 receptors,GluN1/GluN3 receptors [14],can dramatically enhance activation of GluN1/GluN3 receptors
O=c1[nH]c2nonc2nc1O [TK80],preference for GluN1/GluN3 over GluN1/GluN2 receptors,GluN1/GluN3 receptors [1],5- to 10 fold
NCC(=O)O [glycine],EC50,GluN3A,10 to 60 µM
